B1: DG_Ala mut: V105A/F108A/L112A/L114A/L115A (protein)
chain: METDESPSPLPCGPAGEAVMESRARPFQALPREQSPPPPLQTSSGAEVMDVGSGGDGQSELPAEDPFNFYGASLLSKGSFSKGRLLIDPNCSGHSPRTARHAPAARKASPDAKAAKDVKISVSFTESCRSKDRKVLYTGAERDVRAECGLLLSPVSGDVHACPFGGSVGDGVGIGGESADKKDEENELDQEKRVEYAVLDELEDFTDNLELDEEGAGGFTAKAIVQRDRVDEEALNFPYEDDFDNDVDALLEEGLCAPKKRRTEEKYGGDSDHPSDGETSVQPMMTKIKTVLKSRGRPPTEPLPDGWIMTFHNSGVPVYLHRESRVVTWSRPYFLGTGSIRKHDPPLSSIPCLHYKKMKDNEEREQSSDLTPSGDVSPVKPLSRSAELEFPLDEPDSMGADPGPPDEKDPLGAEAAPGALGQVKAKVEVCKDESVDLEEFRSYLEKRFDFEQVTVKKFRTWAERRQFNREMKRKQAESERPILPANQKLITLSVQDAPTKKEFVINPNGKSEVCILHEYMQRVLKVRPVYNFFECENPSEPFGASVTIDGVTYGSGTASSKKLAKNKAARATLEILIPDFVKQTSEEKPKDSEELEYFNHISIEDSRVYELTSKAGLLSPYQILHECLKRNHGMGDTSIKFEVVPGKNQKSEYVMACGKHTVRGWCKNKRVGKQLASQKILQLLHPHVKNWGSLLRMYGRESSKMVKQETSDKSVIELQQYAKKNKPNLHILSKLQEEMKRLAEEREETRKKPKMSIVASAQPGGEPLCTVDV
B2: DGΔ96–115: 96–115 aa of DGCR8 was removed (protein)
chain: METDESPSPLPCGPAGEAVMESRARPFQALPREQSPPPPLQTSSGAEVMDVGSGGDGQSELPAEDPFNFYGASLLSKGSFSKGRLLIDPNCSGHSKDVKISVSFTESCRSKDRKVLYTGAERDVRAECGLLLSPVSGDVHACPFGGSVGDGVGIGGESADKKDEENELDQEKRVEYAVLDELEDFTDNLELDEEGAGGFTAKAIVQRDRVDEEALNFPYEDDFDNDVDALLEEGLCAPKKRRTEEKYGGDSDHPSDGETSVQPMMTKIKTVLKSRGRPPTEPLPDGWIMTFHNSGVPVYLHRESRVVTWSRPYFLGTGSIRKHDPPLSSIPCLHYKKMKDNEEREQSSDLTPSGDVSPVKPLSRSAELEFPLDEPDSMGADPGPPDEKDPLGAEAAPGALGQVKAKVEVCKDESVDLEEFRSYLEKRFDFEQVTVKKFRTWAERRQFNREMKRKQAESERPILPANQKLITLSVQDAPTKKEFVINPNGKSEVCILHEYMQRVLKVRPVYNFFECENPSEPFGASVTIDGVTYGSGTASSKKLAKNKAARATLEILIPDFVKQTSEEKPKDSEELEYFNHISIEDSRVYELTSKAGLLSPYQILHECLKRNHGMGDTSIKFEVVPGKNQKSEYVMACGKHTVRGWCKNKRVGKQLASQKILQLLHPHVKNWGSLLRMYGRESSKMVKQETSDKSVIELQQYAKKNKPNLHILSKLQEEMKRLAEEREETRKKPKMSIVASAQPGGEPLCTVDV
B3: Deletion of the N-terminus of DGCR8 (1–275 aa): DGCR8 with deletion of 1–275 aa (protein, UniProt Q8WYQ5 276-773, looked up, fragment)
chain: DGETSVQPMMTKIKTVLKSRGRPPTEPLPDGWIMTFHNSGVPVYLHRESRVVTWSRPYFLGTGSIRKHDPPLSSIPCLHYKKMKDNEEREQSSDLTPSGDVSPVKPLSRSAELEFPLDEPDSMGADPGPPDEKDPLGAEAAPGALGQVKAKVEVCKDESVDLEEFRSYLEKRFDFEQVTVKKFRTWAERRQFNREMKRKQAESERPILPANQKLITLSVQDAPTKKEFVINPNGKSEVCILHEYMQRVLKVRPVYNFFECENPSEPFGASVTIDGVTYGSGTASSKKLAKNKAARATLEILIPDFVKQTSEEKPKDSEELEYFNHISIEDSRVYELTSKAGLLSPYQILHECLKRNHGMGDTSIKFEVVPGKNQKSEYVMACGKHTVRGWCKNKRVGKQLASQKILQLLHPHVKNWGSLLRMYGRESSKMVKQETSDKSVIELQQYAKKNKPNLHILSKLQEEMKRLAEEREETRKKPKMSIVASAQPGGEPLCTVDV
B4: DG115–773: 1–114 aa of DGCR8 was deleted (protein)
chain: LKDVKISVSFTESCRSKDRKVLYTGAERDVRAECGLLLSPVSGDVHACPFGGSVGDGVGIGGESADKKDEENELDQEKRVEYAVLDELEDFTDNLELDEEGAGGFTAKAIVQRDRVDEEALNFPYEDDFDNDVDALLEEGLCAPKKRRTEEKYGGDSDHPSDGETSVQPMMTKIKTVLKSRGRPPTEPLPDGWIMTFHNSGVPVYLHRESRVVTWSRPYFLGTGSIRKHDPPLSSIPCLHYKKMKDNEEREQSSDLTPSGDVSPVKPLSRSAELEFPLDEPDSMGADPGPPDEKDPLGAEAAPGALGQVKAKVEVCKDESVDLEEFRSYLEKRFDFEQVTVKKFRTWAERRQFNREMKRKQAESERPILPANQKLITLSVQDAPTKKEFVINPNGKSEVCILHEYMQRVLKVRPVYNFFECENPSEPFGASVTIDGVTYGSGTASSKKLAKNKAARATLEILIPDFVKQTSEEKPKDSEELEYFNHISIEDSRVYELTSKAGLLSPYQILHECLKRNHGMGDTSIKFEVVPGKNQKSEYVMACGKHTVRGWCKNKRVGKQLASQKILQLLHPHVKNWGSLLRMYGRESSKMVKQETSDKSVIELQQYAKKNKPNLHILSKLQEEMKRLAEEREETRKKPKMSIVASAQPGGEPLCTVDV

Tested on: ERH
Assay: Co-immunoprecipitation and Western blot of DGCR8 mutants and fragments with ERH
Type: binding, human
Conditions: co-IP / Western blot, overexpressed DGCR8 mutants, HEK293E, RNase A
Outline: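 HEK293E cells at 50% confluence were transfected with 5 μg total of Flag-, HA- or myc-tagged plasmids using branched/linear PEI (1:1) and harvested after 2 days. Anti-Flag, anti-HA or protein G-bound anti-myc beads were incubated with lysate 1–2 h at 4°C, washed three times and eluted in SDS buffer for western blot.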

| Molecule | interaction with ERH |
| --- | --- |
| B1 | impaired in ERH binding |
| B2 | could not pull down ERH |
| B3 | abrogated the interaction |
| B4 | could not pull down ERH |
